This is a sample that favours compounds with a hit; in the whole collection about 2.7% have one here.
PRMT1 inh: inhibitors of human PRMT1. Q99873. recombinant PRMT1, activity-based probe fluorescence polarization. inhibition, % at 2.79 µM. 1.3% of 370,000 active. AID 652257;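 active means inhibition above about 21% made by adding two undisclosed values, limit read from the data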
GSTO1 counter: GSTO1 inhibition, counter-screen for RBBP9 inhibitors; recombinant GSTO1, activity-based probe fluorescence polarization; inhibition, % at 5.96 µM; 1.1% of 300,000 active; AID 1974;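 active means inhibition above the campaign mean inhibition plus 3 SD, cut at about 35% in these data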;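 further: 0% = GSTO1-1 with DMSO and 100% = wells lacking GSTO1-1 enzyme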
SIAE primary: blocks human sialic acid acetylesterase; Q9HAT2; inhibition, % at 9.66 µM; 0.69% of 370,000 active; SIAE FP-Rh probe binding, fluorescence polarization; AID 1053197;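 active means inhibition above a cutoff: mean of compounds within the control limits plus 3 SD of those, cut at about 17% in these data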;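 further: 0% = plate median of compound wells and 100% = probe without SIAE protein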
PAD4 inh: PAD4 (human) enzyme inhibition | recombinant PAD4, RCA probe fluorescence polarization | 0.41% of 330,000 active | inhibition, % at 6.36 µM | Q9UM07;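 active means percent inhibition above a cutoff equal to the mean of all tested compounds plus 3 SD, cut at about 15% in these data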;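 further: 0% = PAD4 with RCA probe and DMSO and 100% = probe without PAD4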
Target sequence (Q9UM07 whole entry, looked up): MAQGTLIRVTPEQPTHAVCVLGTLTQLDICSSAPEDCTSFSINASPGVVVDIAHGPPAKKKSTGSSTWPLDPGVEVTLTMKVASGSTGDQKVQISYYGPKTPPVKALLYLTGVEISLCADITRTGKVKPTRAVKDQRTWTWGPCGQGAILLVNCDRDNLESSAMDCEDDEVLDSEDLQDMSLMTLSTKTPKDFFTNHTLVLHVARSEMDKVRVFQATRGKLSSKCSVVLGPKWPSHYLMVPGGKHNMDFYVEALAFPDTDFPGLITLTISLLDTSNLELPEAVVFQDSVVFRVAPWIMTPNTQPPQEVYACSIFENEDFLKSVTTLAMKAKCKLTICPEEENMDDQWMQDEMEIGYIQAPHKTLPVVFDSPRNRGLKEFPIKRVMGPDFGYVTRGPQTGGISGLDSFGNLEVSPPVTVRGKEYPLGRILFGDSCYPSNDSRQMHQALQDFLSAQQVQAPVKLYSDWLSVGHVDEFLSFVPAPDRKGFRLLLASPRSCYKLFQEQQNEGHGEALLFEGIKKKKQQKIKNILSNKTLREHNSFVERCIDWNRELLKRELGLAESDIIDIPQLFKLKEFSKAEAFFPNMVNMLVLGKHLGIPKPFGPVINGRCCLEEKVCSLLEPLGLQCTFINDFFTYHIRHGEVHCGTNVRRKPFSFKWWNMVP
RBBP9 inh: inhibitors of human serine hydrolase RBBP9 | 0.2% of 220,000 active | recombinant RBBP9, FP-Rh probe fluorescence polarization | AID 1515 | O75884 | inhibition, % at 7.94 µM;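 active means inhibition above the campaign mean of all tested compounds plus 3 SD, cut at about 14% in these data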;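 further: plate controls were DMSO wells with RBBP9 for no effect and wells lacking RBBP9 protein for full effect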
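System: RBBP9 protein / Quantity: 2.5 µM RBBP9 dispensing solution, before mixing / Also added: Serine-hydrolase probe FP-Rh, 375 nM pre-mixing / Dosing: 7.94 µM single dose, 0.794% DMSO / Timing: enzyme-compound preincubation 30 min, then probe labeling 45 min, 25 °C / Signal: FP readout at 525/598 nm / Controls: DMSO-treated enzyme wells and wells lacking RBBP9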
SIAE confirm: confirmation of human SIAE inhibitors | shares compounds with SIAE primary | SIAE FP-Rh activity-based probe, fluorescence polarization | inhibition, % at 9.66 µM | 13% of 2,300 active;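 active means mean inhibition of the replicates above the hit cutoff set in the primary screen, cut at about 17% in these data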;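 further: 0% = SIAE with DMSO and probe and 100% = probe without SIAE; inhibitors lower polarization as more probe stays unbound to SIAE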
Active calls of the source: *; . = no result shown.

SMILES | PRMT1 inh | GSTO1 counter | SIAE primary | PAD4 inh | RBBP9 inh | SIAE confirm
O=C1OC2(CCCCC2)OC(=O)C1=CNc1ccc2c(c1)OCO2 | -1 | 1 | 4 | -3 | -8 | .
O=C(O)C1C2C=CC(C2)C1C(=O)NCCc1cccc(Cl)c1 (stereo not drawn) | 3 | 1 | 22* | 1 | 1 | -9
O=C(N/N=C/c1ccc(O)c(O)c1)c1cc(-c2ccccc2)nc2ccccc12 | 3 | 21 | 19* | -4 | . | -13
O=[N+]([O-])c1ccc(CN2CCN(c3ccccc3)CC2)o1 | 4 | 6 | 1 | -6 | . | .
COc1ccc(C2NC(=O)c3n[nH]c(C)c32)c(OC)c1 (stereo not drawn) | 4 | 9 | -7 | 4 | -3 | .
O=C(CCc1c[nH]c2ccccc12)N[C@@H](Cc1c[nH]c2ccc(O)cc12)C(=O)O | -1 | 10 | 6 | -3 | . | .
Cc1cc(N=Cc2c(O)n(-c3cccc(C(F)(F)F)c3)c(=O)c3ccccc23)no1 | -1 | -1 | 21* | -9 | 1 | -8
COCCCNC(=O)/C(C#N)=C/c1ccc(F)cc1 | -4 | 16 | 33* | -2 | -2 | 0
Cc1cc(SCC(=O)N/N=C/c2ccc(O)c(O)c2)nc2ccccc12 | 4 | 33 | 3 | -1 | . | .
Cc1csc(=O)n1CC(=O)OCC(=O)NC(C)c1ccc(F)cc1 (stereo not drawn) | 6 | . | 19* | -6 | . | 3
COC(=O)c1ccsc1NS(C)(=O)=O | 6 | . | -4 | . | . | .
O=C(Cc1csc(NC(=O)c2ccccc2)n1)NO | 0 | -4 | 22* | -2 | 5 | 15
O=C(CCl)N1CCN(C(=O)C2COc3ccccc3O2)CC1 (stereo not drawn) | 2 | . | 2 | -4 | . | .
CC(C)NC(=O)c1ccccc1NC(=O)c1ccccc1N(C)S(C)(=O)=O | 0 | -2 | 1 | -3 | 8 | .
Cc1cc2ccccn2c1C(=O)c1ccc(S(=O)(=O)N(C)C)cc1 | -1 | -4 | 19* | -2 | 0 | 1
COC(=O)c1ccc(C2/C(=C(/O)c3ccc(OC)cc3)C(=O)C(=O)N2Cc2ccco2)cc1 (stereo not drawn) | 2 | -6 | -5 | -3 | -3 | .
CCOc1ccc(OCC)c(NS(=O)(=O)c2cn(C)cn2)c1 | 2 | -6 | 0 | -2 | . | .
CCOC(=O)COc1cc(N2C(=O)CSCC2=O)c(Cl)cc1Cl | 6 | 3 | 71* | 2 | 1 | 3
CCCCNc1c([N+](=O)[O-])cc(C)cc1[N+](=O)[O-] | 0 | 1 | -1 | -3 | -4 | .
CC(C)(C)OC(=O)N1CCC[C@H]1C(=O)N1CCC[C@H]1C(=O)NCc1ccncc1 | -2 | . | -10 | . | . | .
C[C@H](CO)N1C[C@H](C)[C@@H](CN(C)S(=O)(=O)c2ccc(F)cc2)Oc2ccc(NC(=O)Nc3ccc4c(c3)OCO4)cc2C1=O | 4 | . | 22* | 1 | . | 7
Cc1cc(NS(=O)(=O)c2ccccc2)ccc1NS(=O)(=O)c1ccccc1 | 4 | . | -2 | . | . | .
S=C(NCc1ccc2[nH]c3c(c2c1)CCCC3)Nc1ccccc1 | 1 | -5 | 23* | -1 | -7 | 9
Oc1ccc(Nc2nc(-c3ccccc3O)nc3ccccc23)cc1 | 1 | . | 26* | . | . | 1
CC(NC(=O)CCn1c(=S)[nH]c2ccsc2c1=O)c1ccccc1 (stereo not drawn) | 2 | 14 | 19* | -5 | -4 | 1
SMILES | PRMT1 inh | GSTO1 counter | SIAE primary | PAD4 inh | RBBP9 inh | SIAE confirm
Cc1c([N+](=O)[O-])cc(C(=O)N2CCOCC2)cc1[N+](=O)[O-] | -1 | 4 | 2 | -2 | -5 | .
Cc1ccc2c(c1)C1C=CCC1C(C(=O)NCCCN1CCOCC1)N2 (stereo not drawn) | 3 | 18 | 8 | -7 | . | .
O=C(CCS(=O)(=O)c1ccc(F)cc1)Nc1nnc(-c2ccco2)o1 | 3 | 5 | 3 | -2 | . | .
COc1ccccc1N1CCN(Cc2cc(Br)c(O)c3ncccc23)CC1 | 4 | 0 | 29* | -18 | -8 | 22*
O=C(Nc1ccccc1C(=O)O)c1cccc(NC(=O)c2ccco2)c1 | 10 | -30 | -11 | -4 | . | .
COc1ccc(NC(=O)CN(C)C(=O)CCSc2ccc(F)cc2)cc1 | 1 | . | 19* | . | . | 1
COc1ccc(N2CCN(C(=O)CSc3nnnn3C3CC3)CC2)cc1 | 1 | . | 19* | -4 | . | -2
COc1ccc(Nc2nc(-c3ccccc3O)nc3ccccc23)cc1 | -1 | -10 | 14 | -2 | . | .
COCCN(C(=O)COC(=O)/C=C/c1ccc(SC)cc1)c1c(N)n(Cc2ccccc2)c(=O)[nH]c1=O | -6 | . | -9 | . | . | .
CCCCCCCCC(c1nc2ccccc2[nH]1)N1CCN=C1c1cc2ccccc2[nH]1 (stereo not drawn) | -3 | . | 22* | . | . | 28*
COc1cc(/C=N/NC(=S)NC2CC3CC2C2C=CCC32)ccc1O (stereo not drawn) | -3 | -27 | 23* | 5 | 3 | 15
COc1cccc(/C=N/Nc2nc3ccccc3[nH]2)c1O | -1 | -3 | 17* | -2 | -1 | 1
c1ccc(OCc2ccc(CCCN3CCOCC3)cc2)cc1 | -2 | 7 | 18* | -3 | . | -1
c1cc2c3c(cccc3c1)NC(c1ccc3c(c1)OCO3)N2 | 2 | 35* | 28* | -6 | . | 8
Cc1ccc(/C=N\NC(=O)/C(=C\Nc2nccc(C)n2)NC(=O)c2ccccc2)cc1 | -1 | 2 | 18* | -3 | 3 | 7
CCc1nc2sc3c(c2c(=O)o1)CCCC3 | 5 | 8 | 20* | -5 | -9 | 9
CC(C)[C@H](NC(=O)[C@@H]1CSC2c3ccccc3C(=O)N21)C(=O)NCc1ccco1 (stereo partly drawn) | 5 | 0 | 3 | -3 | . | .
CC1(OC(=O)C2CCCC2)C(=O)C=C2C=C3CCCN3C=C2C1=O (stereo not drawn) | . | 21 | . | -2 | . | .
CC1CCN(C(=O)c2[nH]cnc2C(=O)N[C@@H](CCCCNC(=O)OC(C)(C)C)C(=O)OC(C)(C)C)CC1 | -2 | -2 | 22* | -3 | . | -5
Oc1cccc(/C=N/Nc2cc(N3CCOCC3)nc(N3CCOCC3)n2)c1 | 2 | 2 | 9 | -5 | -5 | .
COc1cc(OC)c(S(=O)(=O)NCc2ccco2)cc1S(=O)(=O)NCc1ccco1 | 0 | 1 | 5 | -1 | -4 | .
COC(=O)CCCC1=CC2=CC(=O)C(C)(OC(=O)c3cccs3)C(=O)C2=CN1Cc1ccccc1 (stereo not drawn) | 7 | 7 | 2 | -9 | . | .
O=c1c(O)c(-c2ccccc2)oc2cc(O)cc(O)c12 | 5 | . | 14 | -5 | . | .
COc1cc(/C=C/C(=O)OCC(=O)N2CCc3ccccc3C2)ccc1O | -1 | 0 | 21* | -9 | -6 | 1
O=C(Cc1ccc(F)cc1)N1CCN(c2ccc([N+](=O)[O-])cc2)CC1 | -2 | . | 20* | . | . | 5

Compound activity from PubChem.
